These results are taken from ChEMBL document CHEMBL1136626, “Discovery of novel and selective IKK-beta serine-threonine protein kinase inhibitors. Part 1” (Bioorg Med Chem Lett, 2003).

Test [1] relates to A549. The test can be described thus: In vitro concentration required to inhibit the TNF-alpha-induced RANTES production in A549 human lung epithelium cell line. Format: functional, cell-based. In short, it runs like this: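 A549 human lung epithelial cells grown in D-MEM with 10% FCS, penicillin/streptomycin and 2 mM glutamine. Cells (4×10⁴/well) pretreated 1 h with compound or vehicle (0.1% DMSO), then stimulated with 100 ng/mL TNF-α for 24 h. RANTES in supernatants measured by quantitative sandwich fluorescent immunoassay.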

The test system of test [2] is HEK293. The test can be described thus: In vitro inhibition of NF-kappaB-Luciferase in HEK293 cell line. Format: functional, cell-based. The settings on record: Homo sapiens.
Test [3] deals with T1, Inhibitor of nuclear factor kappa-B kinase subunit alpha (Homo sapiens, UniProt O15111).
T1 sequence (O15111 whole entry): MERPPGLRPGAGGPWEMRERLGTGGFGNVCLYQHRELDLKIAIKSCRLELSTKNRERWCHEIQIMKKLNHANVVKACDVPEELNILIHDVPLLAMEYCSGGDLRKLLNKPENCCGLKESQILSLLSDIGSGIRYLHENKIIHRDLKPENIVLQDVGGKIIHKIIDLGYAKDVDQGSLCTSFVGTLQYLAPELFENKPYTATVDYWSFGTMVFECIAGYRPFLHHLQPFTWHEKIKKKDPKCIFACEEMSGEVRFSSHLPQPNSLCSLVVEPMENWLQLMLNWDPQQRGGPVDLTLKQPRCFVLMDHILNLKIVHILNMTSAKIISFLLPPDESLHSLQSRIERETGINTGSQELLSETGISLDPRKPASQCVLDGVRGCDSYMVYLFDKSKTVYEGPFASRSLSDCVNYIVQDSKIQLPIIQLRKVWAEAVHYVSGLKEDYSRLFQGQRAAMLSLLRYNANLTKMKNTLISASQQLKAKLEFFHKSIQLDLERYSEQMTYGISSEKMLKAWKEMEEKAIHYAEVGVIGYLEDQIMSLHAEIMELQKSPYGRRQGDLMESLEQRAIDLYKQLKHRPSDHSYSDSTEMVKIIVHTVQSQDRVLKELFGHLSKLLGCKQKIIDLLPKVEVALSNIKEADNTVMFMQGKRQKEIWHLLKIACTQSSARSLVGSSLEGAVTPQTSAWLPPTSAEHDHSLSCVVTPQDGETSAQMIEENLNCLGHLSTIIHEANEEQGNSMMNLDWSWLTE
The test is described as follows: Inhibition of human IKK-alpha.

Test [4] has as its target T2, Inhibitor of nuclear factor kappa-B kinase subunit beta (Homo sapiens, UniProt O14920).
T2 sequence (O14920 whole entry): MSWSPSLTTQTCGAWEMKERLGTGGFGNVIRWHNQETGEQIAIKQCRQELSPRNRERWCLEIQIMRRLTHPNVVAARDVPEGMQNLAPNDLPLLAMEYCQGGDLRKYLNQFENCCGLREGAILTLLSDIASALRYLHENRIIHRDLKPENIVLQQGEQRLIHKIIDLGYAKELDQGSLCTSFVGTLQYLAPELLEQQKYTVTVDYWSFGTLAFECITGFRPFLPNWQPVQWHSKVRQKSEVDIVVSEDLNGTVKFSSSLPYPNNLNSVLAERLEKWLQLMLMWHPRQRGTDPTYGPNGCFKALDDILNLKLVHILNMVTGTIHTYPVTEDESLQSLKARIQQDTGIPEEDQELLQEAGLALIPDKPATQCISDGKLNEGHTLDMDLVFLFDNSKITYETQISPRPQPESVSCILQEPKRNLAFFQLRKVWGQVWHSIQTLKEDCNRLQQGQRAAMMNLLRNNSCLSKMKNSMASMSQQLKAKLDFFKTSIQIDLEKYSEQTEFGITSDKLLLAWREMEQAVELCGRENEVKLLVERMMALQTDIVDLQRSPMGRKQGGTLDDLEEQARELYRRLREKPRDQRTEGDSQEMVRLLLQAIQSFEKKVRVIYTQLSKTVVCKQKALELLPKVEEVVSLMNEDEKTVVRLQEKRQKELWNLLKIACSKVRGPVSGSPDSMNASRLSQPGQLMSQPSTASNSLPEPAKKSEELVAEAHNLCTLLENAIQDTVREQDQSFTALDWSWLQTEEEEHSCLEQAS
The test is described as follows: In vitro inhibitory concentration required against recombinant human IkB kinase beta (IKK-beta). The method, boiled down: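 Recombinant His-tagged human IKK-β from baculovirus-infected insect cells, final […], with biotinylated GST-IκBα(1-54) substrate (final 0.2) in Tris-HCl pH 7.6 buffer with MgCl₂, DTT, Na₃VO₄ and BSA; DMSO final 0.25%. Started with ATP plus [γ-³³P]ATP, 2 h at rt, stopped with EDTA. Substrate captured on streptavidin plates, washed, counted by scintillation.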

Test [5] relates to Jurkat. The test is described as follows: In vitro inhibition of anti-CD3/anti-CD28-I induced IL-2 release in Jurkat T-cells. Format: functional, cell-based. The settings on record: Homo sapiens.
For test [6], the system named is Mus musculus. The test is described as follows: In vivo LPS-induced TNF-alpha production in mice after ip administration (30 min pretreatment). Format: functional. The method, boiled down: (§1)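 Eight-week-old female BALB/c mice given 200 (per mouse) LPS ip in saline. Compound dosed ip 30 min before LPS, or po in 10% cremophor/saline 60 min before. Blood taken under pentobarbital anaesthesia 90 min after LPS. Plasma TNFα measured by ELISA; mean of 5 mice per group used to calculate percent reduction versus LPS controls; ED₅₀ reported.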

For test [7], the system named is Mus musculus. The test is described as follows: In vivo LPS-induced TNF-alpha production in mice after oral administration (60 min pretreatment). The test is classed as functional. The method, boiled down: as §1
For test [8], the species on record is Mus musculus. The test is described as follows: In vitro inhibition of IgE in mouse B-cells. Format: functional, cell-based.
For test [9], the target named is Tyrosine-protein kinase SYK (Homo sapiens, UniProt P43405). The test is described as follows: Inhibition of human Syk.
The target of test [10] is T3, Dual specificity mitogen-activated protein kinase kinase 4 (Homo sapiens, UniProt P45985).
T3 sequence (P45985 whole entry): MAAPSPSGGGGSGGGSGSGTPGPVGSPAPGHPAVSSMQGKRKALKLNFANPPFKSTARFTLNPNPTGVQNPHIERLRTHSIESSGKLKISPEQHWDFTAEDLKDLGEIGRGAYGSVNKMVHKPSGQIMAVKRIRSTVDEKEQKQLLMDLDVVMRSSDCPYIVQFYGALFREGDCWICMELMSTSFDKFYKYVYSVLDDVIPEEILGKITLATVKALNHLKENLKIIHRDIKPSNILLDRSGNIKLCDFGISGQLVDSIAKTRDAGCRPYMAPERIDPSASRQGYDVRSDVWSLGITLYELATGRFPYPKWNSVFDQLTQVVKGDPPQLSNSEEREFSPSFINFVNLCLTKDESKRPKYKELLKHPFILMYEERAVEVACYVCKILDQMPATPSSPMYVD
The test can be described thus: Inhibition of human mitogen-activated protein kinase kinase 4 (MKK4).

Test [11] has as its system PBMC. The test can be described thus: In vitro inhibition TNF-alpha release in human Peripheral blood mononuclear cells (PBMC). Format: functional, cell-based.

The term IC50 denotes the concentration needed to halve the response being measured. Broadly, the ED50 is the dose at which the effect has come halfway, by size or by number of responders. As to `N#Cc1c(-c2cccc(NC(=O)C3CCC(=O)O3)c2)cc(-c2ccccc2O)nc1N` (stereo unspecified), the IC50 in [1] was 8 µM; in [2], 8 µM; in test [3], more than 20 µM; in test [4], 1.5 µM; in test [5], 15 µM; in test [8], 0.35 µM. For the same compound, the results for the IC50 in test [9], in [10] and in test [11] were more than 20 µM, more than 20 µM and 10 µM, respectively. Moreover, the median effective dose (ED50) in test [6] is 10 mg/kg; in test [7], more than 30 mg/kg.
